HKDC1 inhibitor: inhibitors of human hexokinase HKDC1 | Q2TB90 | recombinant HKDC1, G6PDH/diaphorase resazurin coupled fluorescence | inhibition, % at 20 µM | actives 0.16% (n = 340,000);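 active = inhibition above about 35% when tested at 20 µM, limit read from the data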
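Test system: Recombinant HKDC1 (HK5) hexokinase enzyme, produced in-house | Input: HKDC1 at 5 µg/mL | Buffer or medium: Tris pH 8.0 buffer with MgCl2, Tween-20, BSA, BME | Schedule: 90 min reaction incubation at room temperature, dark | Technique: Resazurin-to-resorufin fluorescence via G6PDH and diaphorase coupling, 525/613 nm | Controls: DMSO wells with and without enzyme mix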
PfM18AAP inh-1: blocks P. falciparum M18 aspartyl aminopeptidase; recombinant PfM18AAP, H-Glu-NHMec fluorogenic cleavage; inhibition, % at 7.35 µM; actives 1.2% (n = 290,000); AID 1822;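 active = inhibition above the campaign mean inhibition over all tested compounds plus 3 SD, cut at about 28% in these data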
A3A deaminase: blocks human APOBEC3A ssDNA deamination | P31941 | recombinant A3A, FAM/TAMRA ssDNA deamination fluorescence | inhibition, % at 20 µM | actives 0.41% (n = 330,000);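 active = at least 40% inhibition at 20 µM here, with at most 30% in a related deaminase screen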
APOBEC3G inh: blocks human APOBEC3G single-stranded DNA deamination; actives 0.28% (n = 330,000); AID 493012; inhibition, % at 20 µM; recombinant A3G, ssDNA deamination FAM/TAMRA fluorescence;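 active = inhibition of at least 40% at 20 µM, with no more than 30% in the related APOBEC3A deaminase screen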
Target sequence (Q9HC16 whole entry, looked up): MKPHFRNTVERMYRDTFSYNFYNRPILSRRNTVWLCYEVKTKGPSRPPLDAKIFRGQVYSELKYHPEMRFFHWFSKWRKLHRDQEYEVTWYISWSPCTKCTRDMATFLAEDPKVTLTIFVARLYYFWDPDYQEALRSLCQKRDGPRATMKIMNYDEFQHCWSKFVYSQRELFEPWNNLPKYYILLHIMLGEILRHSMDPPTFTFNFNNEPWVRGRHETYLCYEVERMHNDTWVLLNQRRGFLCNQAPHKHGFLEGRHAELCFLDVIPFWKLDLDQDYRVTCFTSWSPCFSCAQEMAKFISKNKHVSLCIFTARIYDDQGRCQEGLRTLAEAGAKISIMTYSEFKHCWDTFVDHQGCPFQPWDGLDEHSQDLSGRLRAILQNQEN
SUMO HTRF inh: blocks human SUMOylation mediated by UBC9; P63279; HTRF SUMOylation assay, SAE1/SAE2 + UBC9, in vitro; inhibition, % at 35 µM; actives 0.36% (n = 290,000); AID 2006; in the data active = inhibition above about 50%, passing the limit was not always enough
PfG6PD inh: PfG6PD (Plasmodium falciparum) enzyme inhibition | PfGluPho enzyme, NADPH resazurin-diaphorase fluorescence | AID 504690 | actives 0.78% (n = 350,000) | inhibition, % at 20 µM;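 active = inhibition reaching at least a set limit at 20 µM in the primary screen, cut at about 59% in these data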
PfM18AAP inh-2: confirmation of Plasmodium falciparum M18 aspartyl aminopeptidase inhibitors | shares compounds with PfM18AAP inh-1 | AID 2170 | actives 28% (n = 2,400) | recombinant PfM18AAP, H-Glu-NHMec fluorogenic cleavage | inhibition, % at 7.35 µM;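 active = mean inhibition over replicate wells above the hit cutoff set for the earlier primary screen, cut at about 29% in these data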
CTSL1 counter: Cathepsin L (human) inhibition, confirmation. shares compounds with PfM18AAP inh-1. purified cathepsin L1, Z-Leu-Arg-MCA fluorescence. inhibition, % at 5.96 µM. 2,400 tested, under 10 active;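 active = average inhibition across replicates above the hit cutoff set in the earlier primary screen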
A number is an active result; i = inactive; nt = no result given. This is a sample that favours compounds with a hit; in the whole collection about 2.4% have one here.

SMILES	HKDC1 inhibitor	PfM18AAP inh-1	A3A deaminase	APOBEC3G inh	SUMO HTRF inh	PfG6PD inh	PfM18AAP inh-2	CTSL1 counter
CC(C)c1ccc(C2CC(=O)N3CN(C)CSC3=C2C#N)cc1 (stereo not given)	i	i	i	i	i	86.5	nt	nt
O=C(Nc1ccccc1F)C1CCN(C(=O)Cc2ccccc2)CC1	i	i	i	i	i	i	nt	nt
Cc1nnc(SC/C=C/c2ccccc2)n(N)c1=O	i	i	i	i	i	i	nt	nt
CCN(CC)c1ccc2nc3c4ccccc4c(=O)cc-3oc2c1	i	38.4	i	i	i	i	i	i
CCOc1ccc(-c2c(C(=O)N/N=C/c3ccco3)nnn2-c2nonc2N)cc1	i	i	i	i	nt	i	nt	nt
Brc1ccc2nc(CSc3ncn[nH]3)cn2c1	i	66	i	i	i	i	30	i
CN(C)S(=O)(=O)c1cccc(C(=O)N2CCc3ccccc32)c1	i	i	i	i	i	i	nt	nt
O=S(=O)(NNc1cccc(Cl)n1)c1ccc(Cl)cc1	i	72	i	i	i	i	49	i
O=C(c1ccc(SCc2ccco2)c([N+](=O)[O-])c1)N1CCOCC1	i	34	i	i	i	i	i	i
CCn1c(CSc2nc3ccccc3s2)nnc1SCC(=O)c1ccc(O)c(O)c1	i	49	i	i	i	i	30	i
Cc1ccc(S(=O)(=O)NNc2nnc(C)c(=O)[nH]2)cc1	i	73.9	i	i	i	i	39.3	i
Cn1cncc1C#Cc1ccc2cc(CCO)oc(=O)c2c1	i	nt	i	i	nt	i	nt	nt
CCc1c(C)sc(NC(=O)/C=C/C(=O)O)c1C(N)=O	i	34	i	i	i	i	i	i
COCCn1c(=NC(=O)CCS(=O)(=O)c2ccccc2)sc2cc(C)ccc21	i	i	i	i	i	i	nt	nt
CCNC(=S)NNc1nc(N2CCCCC2)nc(N2CCOCC2)n1	i	44.0	i	i	i	i	i	i
O=C(Nc1ccc(N2CCCCC2)c(Cl)c1)c1cccnc1	i	i	i	i	i	i	nt	nt
Cc1cc(C)n(C(=O)CCNC(=O)c2ccccc2Br)n1	i	i	i	i	i	i	nt	nt
Cc1nnc(NNS(=O)(=O)c2ccc(Cl)cc2)[nH]c1=O	i	72.3	i	i	i	i	60.0	i
CC(C)(C)OC(=O)N1CC(O)CC1C(=O)OCC(=O)c1ccccc1 (stereo not given)	i	i	i	i	i	i	nt	nt
COc1ccc(/C=N\NC(=O)c2cc(O)c(O)c(O)c2)cc1COc1ccc(C(=O)OCC(C)C)cc1	i	31.8	i	i	i	i	i	i
NNc1nc2c(-c3ccc(F)cc3)nnn2c2ccccc12	i	30	i	i	i	i	nt	nt
COc1ccc(C(c2nnnn2C2CCCCC2)N2CCN(c3ccccc3)CC2)cc1 (stereo not given)	nt	i	nt	nt	i	nt	nt	nt
CC1=C([N+](=O)[O-])C(c2ccc(O)c(O)c2)NC(=O)N1 (stereo not given)	i	84	i	i	i	i	81	i
CC1(C)CC(=O)C2=C(C1)OC(N)=C(C#N)C2c1cccs1 (stereo not given)	i	i	i	i	i	i	nt	nt
CC(=O)N1CCC2(CC1)C(C#N)=C(N)Oc1c2sc2nc(C)cc(C)c12	i	i	i	i	i	i	nt	nt
SMILES	HKDC1 inhibitor	PfM18AAP inh-1	A3A deaminase	APOBEC3G inh	SUMO HTRF inh	PfG6PD inh	PfM18AAP inh-2	CTSL1 counter
C=Cc1ccc2c(c1)N(C)C(=C)S2	i	47.1	i	i	i	i	i	i
Cc1coc2cc3oc(=O)c(CCC(=O)NCc4ccccn4)c(C)c3cc12	i	i	i	i	i	i	nt	nt
CCN(c1ccccc1)S(=O)(=O)c1ccc(Cl)c(NC(=O)CNC(C)c2ccccc2)c1 (stereo not given)	i	nt	i	i	nt	i	nt	nt
O=C(CCCC(=O)NN=Cc1ccc(Cl)cc1Cl)NN=Cc1ccc(Cl)cc1Cl	i	nt	nt	nt	nt	i	nt	nt
Cc1cc2oc(=O)sc2cc1NS(=O)(=O)c1ccccc1	i	36	i	i	i	i	i	i
COCCNC(=O)c1onc(CSc2ccc(Cl)cc2)c1C(=O)O	i	i	i	i	i	i	nt	nt
CCN(CC)S(=O)(=O)c1cccc(NC(=O)/C=C/c2cccc([N+](=O)[O-])c2)c1	i	i	nt	nt	i	i	nt	nt

Source: PubChem BioAssay
